Assay [1] deals with MKN-45. Put plainly: Cytotoxic activity against human MKN45 cells assessed as cell viability at 1 uM incubated for 5 days by MTT assay. The following applies: MKN-45, 120 h, read-out: Activity. The assay is classed as functional. In outline: (§1)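 MTT viability: exponentially growing cells, 10 000 viable cells/well in RPMI plated overnight, then exposed to test compounds for 3 days (HT-29, Molm-14) or 5 days (Mkn-45) at 37 °C, 5% CO2. MTT added for 4 h, then SDS/HCl solubilization overnight and absorbance read at 562 nm. Viability is expressed relative to untreated cells (100%). Triplicate.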

Assay [2] concerns the target Protein kinase C alpha type (Homo sapiens) (UniProt P17252). The assay can be described thus: Inhibition of PKCalpha assessed as enzyme residual activity at 10 uM relative to untreated control. In outline:
(§2)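 Residual kinase activity at 10 μM compound, determined by a commercial kinase profiling service (Millipore) across 15 kinases of different classes. Each compound tested in duplicate.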

The test system of assay [3] is HUVEC. The assay can be described thus: Induction of apoptosis in human HUVEC assessed as accumulation at subG1 phase at 0.79 uM incubated for 4 days by flow cytometry (reference value: 15.4 +/- 1.5%). The format is functional. In general terms: In flow cytometry, cells or beads pass a laser one at a time.
The target of assay [4] is Platelet-derived growth factor receptor beta (Homo sapiens) (UniProt P09619). Put plainly: Inhibition of PDGFRbeta assessed as enzyme residual activity at 10 uM relative to untreated control. In outline: as §2
Assay [5] has as its system MOLM-14. Put plainly: Cytotoxic activity against human MOLM14 cells assessed as cell viability at 1 uM incubated for 3 days by MTT assay. Particulars: MOLM-14, 72 h, read-out: Activity. The assay is classed as functional. The essentials:
as §1
In general terms: Tetrazolium assays rely on reduction of a dye to a coloured formazan, in cell work by metabolically active cells.

In assay [6] the test system is MKN-45. The assay can be described thus: Induction of apoptosis in human MKN45 assessed as accumulation at subG1 phase at 5 uM incubated for 7 days by flow cytometry (reference value: 10.9 +/- 3.2%). The format is functional.
For assay [7], the system named is MKN-45. Put plainly: Cytotoxic activity against human MKN45 cells assessed as cell viability at 10 uM incubated for 5 days by MTT assay. The format is functional. The following applies: MKN-45, 120 h, read-out: Activity. In outline: as §1
The subject of assay [8] is MKN-45. The assay can be described thus: Cytotoxic activity against human MKN45 cells assessed as cell viability at 20 uM incubated for 5 days by MTT assay. The format is functional. Particulars: MKN-45, 120 h, read-out: Activity. In outline: as §1
A short description of assay [9]: Inhibition of angiogenesis in chick embryo model assessed as reduction in vessel growth at 26 nM incubated for 24 hrs. The format is functional, Gallus gallus. In outline: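 White leghorn eggs incubated at 37.5 °C, 62% humidity. At 70 h, albumen removed and shell windowed. From 75 h, 15 agarose pellets (from a 26 mM DMSO stock in 2% agarose; final concentration 26 nM) placed on the area vasculosa.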

Assay [10] relates to MOLM-14. The assay can be described thus: Cytotoxic activity against human MOLM14 cells assessed as cell viability at 0.5 uM incubated for 3 days by MTT assay. The format is functional. The following applies: MOLM-14, 72 h, read-out: Activity. In outline:
as §1

Assay [11] addresses Angiopoietin-1 receptor (Homo sapiens) (UniProt Q02763). The assay can be described thus: Inhibition of TIE2 assessed as enzyme residual activity at 10 uM relative to untreated control. The essentials: as §2
The subject of assay [12] is MOLM-14. The assay can be described thus: Cytotoxic activity against human MOLM14 cells assessed as cell viability at 10 uM incubated for 3 days by MTT assay. The assay is classed as functional. Particulars: MOLM-14, 72 h, read-out: Activity. In outline:
as §1

Assay [13] deals with MKN-45. Put plainly: Induction of apoptosis in human MKN45 assessed as accumulation at subG1 phase at 1 uM incubated for 7 days by flow cytometry (reference value: 10.9 +/- 3.2%). The format is functional.
Assay [14] concerns HUVEC. Put plainly: Induction of apoptosis in human HUVEC assessed as accumulation at subG1 phase at 2.6 uM incubated for 4 days by flow cytometry (reference value: 15.4 +/- 1.5%). The format is functional.
Assay [15] has as its target Hepatocyte growth factor receptor (Homo sapiens) (UniProt P08581). Put plainly: Inhibition of MET assessed as enzyme residual activity at 10 uM relative to untreated control. In outline:
as §2

Assay [16] has as its target RAF proto-oncogene serine/threonine-protein kinase (Homo sapiens) (UniProt P04049). The assay can be described thus: Inhibition of c-RAF assessed as enzyme residual activity at 10 uM relative to untreated control. In outline: as §2
The test system of assay [17] is MOLM-14. The assay can be described thus: Cytotoxic activity against human MOLM14 cells assessed as cell viability at 20 uM incubated for 3 days by MTT assay. The assay is classed as functional. Particulars: MOLM-14, 72 h, read-out: Activity. The essentials:
as §1

Assay [18] deals with Epidermal growth factor receptor (Homo sapiens) (UniProt P00533). Put plainly: Inhibition of EGFR assessed as enzyme residual activity at 10 uM relative to untreated control. The essentials:
as §2

The target in assay [19] is Protein kinase C epsilon type (Homo sapiens) (UniProt Q02156). Put plainly: Inhibition of PKCepsilon assessed as enzyme residual activity at 10 uM relative to untreated control. In outline: as §2
The subject of assay [20] is MKN-45. The assay can be described thus: Cytotoxic activity against human MKN45 cells assessed as cell viability at 5 uM incubated for 5 days by MTT assay. The assay is classed as functional. The following applies: MKN-45, 120 h, read-out: Activity. In outline: as §1
In assay [21] the test system is MKN-45. Put plainly: Cytotoxic activity against human MKN45 cells assessed as cell viability at 50 uM incubated for 5 days by MTT assay. The following applies: MKN-45, 120 h, read-out: Activity. The assay is classed as functional. In outline: as §1
In assay [22] the test system is MKN-45. Put plainly: Induction of apoptosis in human MKN45 assessed as accumulation at subG1 phase at 10 uM incubated for 7 days by flow cytometry (reference value: 10.9 +/- 3.2%). The format is functional.
Assay [23] deals with Cyclin-dependent kinase 2/cyclin A (Homo sapiens) (UniProt P24941+P20248+P78396). Put plainly: Inhibition of CDK2/cyclinA assessed as enzyme residual activity at 10 uM relative to untreated control. The assay is classed as protein-complex assay. In outline:
as §2

Assay [24] deals with MOLM-14. The assay can be described thus: Cytotoxic activity against human MOLM14 cells assessed as cell viability at 50 uM incubated for 3 days by MTT assay. The assay is classed as functional. The following applies: MOLM-14, 72 h, read-out: Activity. The essentials:
as §1

For assay [25], the target named is Protein kinase C gamma type (Homo sapiens) (UniProt P05129). Put plainly: Inhibition of PKCgamma assessed as enzyme residual activity at 10 uM relative to untreated control. The essentials: as §2
Assay [26] concerns the target Cyclin-dependent kinase 1/cyclin B1 (Homo sapiens) (UniProt P06493+P14635). The assay can be described thus: Inhibition of CDK1/cyclinB assessed as enzyme residual activity at 10 uM relative to untreated control. The format is protein-complex assay. In outline: as §2
Assay [27] deals with T1, Glycogen synthase kinase-3 beta (Homo sapiens, UniProt P49841). The assay can be described thus: Inhibition of GSK3beta. In outline:
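IC50 determined by a commercial kinase profiling service (Millipore IC50 Profiler); duplicate testing.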

For assay [28], the target named is Protein kinase C iota type (Homo sapiens) (UniProt P41743). The assay can be described thus: Inhibition of PKCiota assessed as enzyme residual activity at 10 uM relative to untreated control. In outline: as §2
Assay [29] concerns MKN-45. Put plainly: Induction of apoptosis in human MKN45 assessed as accumulation at subG1 phase at 20 uM incubated for 7 days by flow cytometry (reference value: 10.9 +/- 3.2%). The format is functional.
Assay [30] deals with MKN-45. The assay can be described thus: Cytotoxic activity against human MKN45 cells assessed as cell viability at 0.5 uM incubated for 5 days by MTT assay. The assay is classed as functional. The following applies: MKN-45, 120 h, read-out: Activity. The essentials:
as §1

Assay [31] relates to MKN-45. The assay can be described thus: Induction of apoptosis in human MKN45 assessed as accumulation at subG1 phase at 15 uM incubated for 7 days by flow cytometry (reference value: 10.9 +/- 3.2%). The assay is classed as functional.
The target of assay [32] is T1, Glycogen synthase kinase-3 beta. Put plainly: Inhibition of GSK3beta assessed as enzyme residual activity at 10 uM relative to untreated control. The essentials:
as §2

Assay [33] concerns the target Receptor-type tyrosine-protein kinase FLT3 (Homo sapiens) (UniProt P36888). Put plainly: Inhibition of FLT3 assessed as enzyme residual activity at 10 uM relative to untreated control. In outline:
as §2

For assay [34], the target named is CDK6/cyclin D3 (Homo sapiens) (UniProt P30281+Q00534). The assay can be described thus: Inhibition of CDK6/cyclinD3 assessed as enzyme residual activity at 10 uM relative to untreated control. The assay is classed as protein-complex assay. In outline: as §2
Assay [35] concerns the target Vascular endothelial growth factor receptor 2 (Homo sapiens, UniProt P35968). Put plainly: Inhibition of VEGFR2 assessed as enzyme residual activity at 10 uM relative to untreated control. In outline: as §2

Structures are written as SMILES.

The text below walks through data of ChEMBL document CHEMBL2177085 (J Med Chem, 2012).

Platelet-derived growth factor receptor beta (Homo sapiens), sequence (P09619 whole entry): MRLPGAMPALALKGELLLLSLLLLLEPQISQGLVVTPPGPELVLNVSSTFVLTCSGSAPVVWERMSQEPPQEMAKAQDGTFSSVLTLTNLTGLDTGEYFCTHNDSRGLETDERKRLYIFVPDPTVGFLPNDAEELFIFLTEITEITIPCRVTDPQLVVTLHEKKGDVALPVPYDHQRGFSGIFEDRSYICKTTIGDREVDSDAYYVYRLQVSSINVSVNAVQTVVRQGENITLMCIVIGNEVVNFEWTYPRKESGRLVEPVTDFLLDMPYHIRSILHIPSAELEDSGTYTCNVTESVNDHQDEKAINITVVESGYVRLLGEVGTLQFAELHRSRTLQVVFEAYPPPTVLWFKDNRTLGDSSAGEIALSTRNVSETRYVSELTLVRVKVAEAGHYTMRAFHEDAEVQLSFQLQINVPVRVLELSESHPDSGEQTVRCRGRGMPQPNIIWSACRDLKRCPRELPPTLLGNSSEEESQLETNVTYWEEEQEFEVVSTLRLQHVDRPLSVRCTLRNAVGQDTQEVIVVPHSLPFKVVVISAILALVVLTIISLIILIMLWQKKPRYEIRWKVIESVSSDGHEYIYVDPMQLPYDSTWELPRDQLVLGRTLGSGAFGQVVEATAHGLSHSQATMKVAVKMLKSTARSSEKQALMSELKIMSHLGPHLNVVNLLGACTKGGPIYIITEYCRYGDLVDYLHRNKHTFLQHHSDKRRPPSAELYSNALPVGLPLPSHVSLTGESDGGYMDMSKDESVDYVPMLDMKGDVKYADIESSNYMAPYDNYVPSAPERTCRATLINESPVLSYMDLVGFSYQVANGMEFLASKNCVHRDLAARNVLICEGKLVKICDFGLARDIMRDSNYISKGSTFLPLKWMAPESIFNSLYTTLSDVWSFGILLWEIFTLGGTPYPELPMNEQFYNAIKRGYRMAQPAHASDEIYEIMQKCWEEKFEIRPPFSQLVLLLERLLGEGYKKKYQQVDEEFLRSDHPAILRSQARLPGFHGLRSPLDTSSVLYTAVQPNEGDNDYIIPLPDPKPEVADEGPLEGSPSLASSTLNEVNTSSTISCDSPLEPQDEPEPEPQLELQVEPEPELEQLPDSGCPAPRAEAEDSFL
Protein kinase C epsilon type (Homo sapiens), sequence (Q02156 whole entry): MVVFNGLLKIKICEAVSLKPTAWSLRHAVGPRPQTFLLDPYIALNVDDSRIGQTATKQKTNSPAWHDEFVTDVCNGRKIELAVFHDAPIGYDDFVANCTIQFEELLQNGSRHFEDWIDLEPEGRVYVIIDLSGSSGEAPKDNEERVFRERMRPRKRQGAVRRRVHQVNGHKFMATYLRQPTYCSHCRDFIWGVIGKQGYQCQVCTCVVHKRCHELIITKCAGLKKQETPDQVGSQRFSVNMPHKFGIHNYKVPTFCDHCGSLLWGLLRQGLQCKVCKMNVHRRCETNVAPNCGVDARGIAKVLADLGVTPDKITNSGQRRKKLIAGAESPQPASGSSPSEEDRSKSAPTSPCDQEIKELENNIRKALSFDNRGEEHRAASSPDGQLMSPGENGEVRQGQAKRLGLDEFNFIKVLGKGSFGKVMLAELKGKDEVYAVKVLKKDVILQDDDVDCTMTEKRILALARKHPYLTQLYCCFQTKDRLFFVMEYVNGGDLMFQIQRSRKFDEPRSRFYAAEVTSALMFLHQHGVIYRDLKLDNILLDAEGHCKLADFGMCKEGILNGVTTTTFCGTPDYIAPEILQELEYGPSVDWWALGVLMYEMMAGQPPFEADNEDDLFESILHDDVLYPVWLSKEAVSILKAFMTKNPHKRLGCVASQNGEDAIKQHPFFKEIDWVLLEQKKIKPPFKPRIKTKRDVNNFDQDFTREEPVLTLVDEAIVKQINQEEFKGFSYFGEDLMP
Hepatocyte growth factor receptor (Homo sapiens), sequence (P08581 whole entry): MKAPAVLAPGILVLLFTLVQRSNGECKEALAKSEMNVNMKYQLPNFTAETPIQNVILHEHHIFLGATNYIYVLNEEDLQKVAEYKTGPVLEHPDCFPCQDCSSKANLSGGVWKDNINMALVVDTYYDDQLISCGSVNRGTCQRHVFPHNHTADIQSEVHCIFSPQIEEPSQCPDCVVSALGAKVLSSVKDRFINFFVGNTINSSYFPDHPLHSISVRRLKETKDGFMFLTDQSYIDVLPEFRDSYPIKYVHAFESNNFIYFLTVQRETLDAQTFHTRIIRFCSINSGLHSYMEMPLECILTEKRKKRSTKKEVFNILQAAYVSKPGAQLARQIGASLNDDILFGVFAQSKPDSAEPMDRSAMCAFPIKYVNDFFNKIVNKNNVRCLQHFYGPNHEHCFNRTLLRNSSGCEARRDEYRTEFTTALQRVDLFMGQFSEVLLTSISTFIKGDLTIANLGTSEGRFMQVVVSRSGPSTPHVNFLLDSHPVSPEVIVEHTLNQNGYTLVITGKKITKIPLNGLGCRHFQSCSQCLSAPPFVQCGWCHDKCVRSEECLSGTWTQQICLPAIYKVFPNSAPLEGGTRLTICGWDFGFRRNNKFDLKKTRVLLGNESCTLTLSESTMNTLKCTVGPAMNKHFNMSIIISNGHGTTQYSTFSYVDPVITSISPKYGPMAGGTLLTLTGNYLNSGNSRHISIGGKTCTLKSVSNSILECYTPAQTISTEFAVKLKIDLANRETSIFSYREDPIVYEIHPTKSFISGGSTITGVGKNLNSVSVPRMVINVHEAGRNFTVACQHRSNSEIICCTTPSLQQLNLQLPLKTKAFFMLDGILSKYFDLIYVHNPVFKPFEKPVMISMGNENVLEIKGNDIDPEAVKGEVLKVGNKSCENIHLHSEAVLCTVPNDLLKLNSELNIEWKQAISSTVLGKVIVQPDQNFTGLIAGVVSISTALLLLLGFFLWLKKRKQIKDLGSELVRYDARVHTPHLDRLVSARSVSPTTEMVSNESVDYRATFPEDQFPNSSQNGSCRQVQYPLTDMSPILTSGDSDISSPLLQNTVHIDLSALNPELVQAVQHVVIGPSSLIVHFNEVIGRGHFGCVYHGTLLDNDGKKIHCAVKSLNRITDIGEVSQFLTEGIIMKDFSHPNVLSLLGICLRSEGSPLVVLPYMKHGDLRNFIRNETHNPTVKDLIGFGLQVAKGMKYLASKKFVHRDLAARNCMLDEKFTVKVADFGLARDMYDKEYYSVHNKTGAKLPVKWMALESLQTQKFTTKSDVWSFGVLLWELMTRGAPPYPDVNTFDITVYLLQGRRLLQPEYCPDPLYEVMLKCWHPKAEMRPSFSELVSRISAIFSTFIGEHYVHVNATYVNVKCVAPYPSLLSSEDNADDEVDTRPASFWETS
Protein kinase C iota type (Homo sapiens), sequence (P41743 whole entry): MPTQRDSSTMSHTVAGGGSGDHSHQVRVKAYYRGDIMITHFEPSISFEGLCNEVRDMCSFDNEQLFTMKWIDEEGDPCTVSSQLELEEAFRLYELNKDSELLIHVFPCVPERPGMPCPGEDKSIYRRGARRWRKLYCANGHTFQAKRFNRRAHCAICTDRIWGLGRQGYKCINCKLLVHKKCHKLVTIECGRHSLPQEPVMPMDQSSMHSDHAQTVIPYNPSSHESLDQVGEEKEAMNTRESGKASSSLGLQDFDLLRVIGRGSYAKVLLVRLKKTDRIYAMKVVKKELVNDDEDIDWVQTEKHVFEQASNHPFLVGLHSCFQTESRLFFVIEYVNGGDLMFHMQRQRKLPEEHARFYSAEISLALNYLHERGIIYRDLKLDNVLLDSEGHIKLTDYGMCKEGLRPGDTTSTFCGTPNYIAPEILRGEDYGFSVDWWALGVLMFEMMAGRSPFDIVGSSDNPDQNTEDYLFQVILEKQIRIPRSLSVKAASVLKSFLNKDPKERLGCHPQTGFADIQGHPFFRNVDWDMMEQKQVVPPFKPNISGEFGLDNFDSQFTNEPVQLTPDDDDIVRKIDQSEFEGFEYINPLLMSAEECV
Epidermal growth factor receptor (Homo sapiens), sequence (P00533 whole entry): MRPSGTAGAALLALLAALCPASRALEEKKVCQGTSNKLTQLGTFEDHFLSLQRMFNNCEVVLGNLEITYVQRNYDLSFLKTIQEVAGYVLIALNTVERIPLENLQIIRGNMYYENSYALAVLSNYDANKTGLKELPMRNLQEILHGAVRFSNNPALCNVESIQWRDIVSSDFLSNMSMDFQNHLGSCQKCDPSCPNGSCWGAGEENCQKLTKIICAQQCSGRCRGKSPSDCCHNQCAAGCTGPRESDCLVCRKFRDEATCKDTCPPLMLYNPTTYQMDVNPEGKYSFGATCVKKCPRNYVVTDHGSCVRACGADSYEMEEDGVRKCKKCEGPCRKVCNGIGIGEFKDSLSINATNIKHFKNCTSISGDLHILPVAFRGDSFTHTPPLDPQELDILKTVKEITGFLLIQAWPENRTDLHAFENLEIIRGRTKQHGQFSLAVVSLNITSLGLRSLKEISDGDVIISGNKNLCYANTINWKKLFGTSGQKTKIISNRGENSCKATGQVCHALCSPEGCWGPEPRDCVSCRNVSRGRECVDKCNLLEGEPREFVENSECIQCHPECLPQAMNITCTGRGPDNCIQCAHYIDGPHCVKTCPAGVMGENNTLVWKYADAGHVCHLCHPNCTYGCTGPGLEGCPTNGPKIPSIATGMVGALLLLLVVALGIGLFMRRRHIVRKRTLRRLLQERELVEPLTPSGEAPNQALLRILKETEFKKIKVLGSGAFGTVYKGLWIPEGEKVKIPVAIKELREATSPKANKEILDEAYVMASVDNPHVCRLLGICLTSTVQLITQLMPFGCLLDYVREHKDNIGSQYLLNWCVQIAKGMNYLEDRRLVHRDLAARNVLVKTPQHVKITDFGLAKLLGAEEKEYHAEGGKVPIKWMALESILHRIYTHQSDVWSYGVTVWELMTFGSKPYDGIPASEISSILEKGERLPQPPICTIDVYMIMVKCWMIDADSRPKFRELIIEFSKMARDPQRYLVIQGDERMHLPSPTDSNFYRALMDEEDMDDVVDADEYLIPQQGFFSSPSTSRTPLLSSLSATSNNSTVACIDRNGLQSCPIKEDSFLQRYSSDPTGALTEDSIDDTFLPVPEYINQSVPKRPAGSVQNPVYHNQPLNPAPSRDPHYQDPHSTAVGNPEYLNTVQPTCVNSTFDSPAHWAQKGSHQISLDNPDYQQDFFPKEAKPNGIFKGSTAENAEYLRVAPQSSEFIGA

What is called IC50 is the midpoint of a concentration-inhibition curve. For `COc1cc(C2=C(c3c[nH]c4ncccc34)C(=O)NC2=O)cc(OC)c1OC`, the viability at 1 µM in assay [1] is 110%; in [5] it was 38.9%. Besides, the Activity in [2] was found to be 89%; in [3], 26.7%; in [4], 84%; in [6] it was 16.3%; in [11], 77%; in [13] it was 9.3%. For the same compound, the Activity in assay [14] came to 49.2%; in assay [15], 109%; in [16], 111%; in [18] it was 97%; in [19] it was 77%; in assay [22], 37.8%. Moreover, the Activity in assay [23] was 94%; in assay [25] it was 93%; in [26], 92%; in [28], 69%; in [29], 65.9%; in [31] it was 50.7%. In addition, the Activity in [32] was determined as 50%; in assay [33], 2%; in assay [34], 99%; in assay [35] it was 0%. For the same compound, the viability at 10 µM in assay [7] was found to be 58.7%; in assay [12], 4.41%. Further, the values for the viability at 20 µM in assay [8] and in assay [17] were 57.1% and 3.56%, respectively. The “inhibition (INH)” value in assay [9] was 61%. The viability at 0.5 µM in assay [10] is 65.9%; in assay [30], 113%. Further, in assay [20], the viability at 5 µM came out at 86.8%. Besides, the viability at 50 µM in assay [21] was determined as 44.7%; in assay [24], 1.77%. The same compound came in with an IC50 in assay [27] of at least 10 µM.

Turning to `COc1ccccc1C1=C(c2c[nH]c3ncccc23)C(=O)NC1=O`, the “inhibition (INH)” value in assay [9] amounted to 30%.
